Here are results for 6 compounds from ChEMBL document CHEMBL1129428 (J Med Chem, 1996).

The test system of data set [1] is Rattus norvegicus. Briefly: Compound was tested for anticonvulsant activity after Oral Administration into Rats by using MES screen test after 0.25h,dose 12.5 mg/kg; No activity was demonstarted. Details: dose 12.5 mg/kg. The data set is classed as functional, organism-based. In short, it runs like this: (§1)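 Rats received the compound orally. […] Rats were tested in the MES screen at 0.25, 0.5, 1, 2 and 4 h. Each value is the number of rats protected out of 4. The test followed NINDS procedures.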

Data set [2] deals with Mus musculus. Put plainly: Compound was tested for toxicity after intraperitoneal injection into mice by using toxicity screen test after 4 hr. The data set is classed as organism-based. The settings on record: in vivo, ip. In short, it runs like this: (§2)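 Mice injected intraperitoneally at 30, 100 and 300 mg/kg and examined 0.5 and 4 h afterwards. Each entry is the minimum dose giving activity (MES protection, scPTZ protection, or rotorod failure for neurotoxicity) in half or more of the mice. Activity is called absent if nothing occurs at 300 mg/kg.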

Data set [3] concerns Rattus norvegicus. Put plainly: Compound was tested for anticonvulsant activity after Oral Administration into Rats by using MES screen test after 0.5h,dose 12.5 mg/kg; No activity was demonstarted. Details: dose 12.5 mg/kg. The data set is classed as functional, organism-based. In short, it runs like this: as §1
Data set [4] has as its system Rattus norvegicus. Put plainly: Compound was tested for anticonvulsant activity after Oral Administration into Rats by using MES screen test after 1h,dose 12.5 mg/kg; No activity was demonstarted. Format: functional, organism-based. Details: dose 12.5 mg/kg. In outline: as §1
Data set [5] concerns Rattus norvegicus. Briefly: Compound was tested for anticonvulsant activity after Oral Administration into Rats by using MES screen test after 2h,dose 12.5 mg/kg; No activity was demonstarted. The data set is classed as functional, organism-based. Details: dose 12.5 mg/kg. In outline: as §1
The subject of data set [6] is Rattus norvegicus. Put plainly: Compound was tested for anticonvulsant activity after Oral Administration into Rats by using MES screen test after 4h,dose 12.5 mg/kg; No activity was demonstarted. The data set is classed as functional, organism-based. Details: dose 12.5 mg/kg. In short, it runs like this: as §1
Data set [7] has as its system Rattus norvegicus. Briefly: Compound was tested for anticonvulsant activity after Oral Administration into Rats by using MES screen test after 4h,dose 30 mg/kg; number of rats out of four which were protected. The data set is classed as functional. In short, it runs like this: as §1
The subject of data set [8] is Mus musculus. Briefly: Toxicity after intraperitoneal injection into mice by using toxicity screen test after 0.5 hr. Format: organism-based. To be noted: in vivo, ip. In short, it runs like this:
as §2

The test system of data set [9] is Mus musculus. Put plainly: Anticonvulsant activity after intraperitoneal injection into mice by using MES screen test after 0.5 hr. The data set is classed as functional.
The test system of data set [10] is Rattus norvegicus. Briefly: Compound was tested for anticonvulsant activity after Oral Administration into Rats by using MES screen test after 0.5h,dose 30 mg/kg; number of rats out of four which were protected. The data set is classed as functional. In short, it runs like this:
as §1

For data set [11], the system named is Rattus norvegicus. Put plainly: Compound was tested for anticonvulsant activity after Oral Administration into Rats by using MES screen test after 1h,dose 30 mg/kg; number of rats out of four which were protected. Format: functional. In short, it runs like this:
as §1

Data set [12] relates to Rattus norvegicus. Briefly: Compound was tested for anticonvulsant activity after Oral Administration into Rats by using MES screen test after 2h,dose 30 mg/kg; number of rats out of four which were protected. The data set is classed as functional. In outline:
as §1

Data set [13] concerns Rattus norvegicus. Briefly: Compound was tested for anticonvulsant activity after Oral Administration into rat by using MES screen test after 2 hr. The data set is classed as functional. In outline:
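Rats dosed orally, typically at 50 mg/kg first, then mostly 12.5 mg/kg (some compounds at 30 mg/kg), and tested by maximal electroshock. Four rats per compound, scored at 0.25, 0.5, 1, 2 and 4 h as the number of rats protected out of 4.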

Data set [14] is described as follows: Compound was tested for toxicity after oral administration in rat by using neurotoxicity screen test after 0.25-24 hr. The data set is classed as organism-based. To be noted: in vivo. In outline: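 Rat neurotoxicity after oral dosing, observed at 0.25, 0.5, 1, 2, 4, 6, 8 and 24 h (8 h omitted for one compound).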
Data set [15] has as its system Mus musculus. Put plainly: Anticonvulsant activity after intraperitoneal injection into mice by using scPTZ screen after 0.5 hr. The data set is classed as functional.
The nature of data set [16]: Compound was tested for toxicity after intraperitoneal injection into mice by using neurotoxicity screen test after 2 hr. Format: organism-based. To be noted: mouse, in vivo, ip. In short, it runs like this:
(§3)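 Quantitative intraperitoneal mouse testing in the MES, scPTZ or rotorod neurotoxicity screens at the peak time given for each compound (0.25–2 h). ED50 or TD50 reported in mg/kg with 95% CI and slope (SE).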

In data set [17] the test system is Rattus norvegicus. Put plainly: Compound was tested for anticonvulsant activity after Oral Administration into Rats by using MES screen test after 0.25h,dose 30 mg/kg; No activity was demonstarted. Format: functional, organism-based. Details: dose 30 mg/kg. In outline:
as §1

Data set [18] has as its system Mus musculus. Put plainly: Anticonvulsant activity after intraperitoneal injection into mice measured in a maximal electroshock scree (MES) screen. Format: functional.
For data set [19], the system named is Mus musculus. Briefly: Anticonvulsant activity after intraperitoneal injection into mice by using scPTZ screen test after 4 hr. The data set is classed as functional.
The test system of data set [20] is Mus musculus. Put plainly: Compound was tested for anticonvulsant activity after intraperitoneal injection into mice by using MES screen test after 0.5 hr. The data set is classed as functional. The settings on record: ip. In outline: as §2
A short description of data set [21]: Protection index = TD50/ED50 (MES). To be noted: mouse, in vivo; read-out: PI.
Data set [22] is described as follows: Compound was tested for toxicity after intraperitoneal injection into mice by using neurotoxicity screen test after 1 hr. The data set is classed as organism-based. To be noted: mouse, in vivo, ip. In outline: as §3
For data set [23], the system named is Rattus norvegicus. Put plainly: Compound was tested for anticonvulsant activity after Oral Administration into Rats by using MES screen test after 4h,dose 12.5 mg/kg; number of rats out of four which were protected. Format: functional. In outline:
as §1

In data set [24] the test system is Mus musculus. Briefly: Compound was tested for anticonvulsant activity after intraperitoneal injection into mice by using scPTZ screen test after 0.5 hr. The data set is classed as functional. To be noted: ip. In short, it runs like this:
as §2

For data set [25], the system named is Rattus norvegicus. Briefly: Anticonvulsant activity after oral administration into rats. Details: concentration or dose not given beside the values. The data set is classed as functional.
The test system of data set [26] is Rattus norvegicus. Briefly: Compound was tested for anticonvulsant activity after Oral Administration into Rats by using MES screen test after 0.25h,dose 12.5 mg/kg; number of rats out of four which were protected. Format: functional. In outline:
as §1

Data set [27] has as its system Rattus norvegicus. Briefly: Compound was tested for anticonvulsant activity after Oral Administration into Rats by using MES screen test after 1h,dose 12.5 mg/kg; number of rats out of four which were protected. Format: functional. In short, it runs like this: as §1
Data set [28] concerns Rattus norvegicus. Briefly: Compound was tested for anticonvulsant activity after Oral Administration into Rats by using MES screen test after 2h,dose 12.5 mg/kg; number of rats out of four which were protected. The data set is classed as functional. In outline: as §1
Data set [29] has as its system Rattus norvegicus. Briefly: Compound was tested for anticonvulsant activity after Oral Administration into Rats by using MES screen test after 0.25h,dose 30 mg/kg; number of rats out of four which were protected. Format: functional. In outline: as §1

As a reminder, the ED50 is the midpoint of the dose-response relation. In general, TD50 refers to the dose at which the toxic effect under study appears in half of the subjects.

For the compound `CC/C(=N/NC(N)=O)c1ccccc1Oc1ccc(F)cc1`, the Activity result in the data set on Rattus norvegicus [1], with Rattus norvegicus [3], in the data set with Rattus norvegicus [4], in the data set on Rattus norvegicus [5] and in the data set with Rattus norvegicus [6] was “No activity” in each case. The same compound had a Dose in the data set on Mus musculus [2] of 300 mg/kg.
Regarding `CC/C(=N/NC(N)=O)c1ccc(Oc2ccc(Cl)cc2)cc1`, the Activity with Rattus norvegicus [7] was 4; in the data set with Rattus norvegicus [10] it was 1; with Rattus norvegicus [11], 4; in the data set with Rattus norvegicus [12], 4; in the data set with Rattus norvegicus [17] it was “No activity”. For the same compound, the Dose with Mus musculus [8] was found to be 300 mg/kg; in the data set on Mus musculus [9], 30 mg/kg; with Mus musculus [2], 100 mg/kg; in the data set on Mus musculus [15], 300 mg/kg. Also, the 50% effect level in the data set with Rattus norvegicus [13] (ED50) was put at a dose of 2.89 mg/kg. This compound yielded a TD50 in data set [14] above 500 mg/kg. Also, the TD50 at 2 h in data set [16] is below 100 mg/kg.
Take `CC/C(=N/NC(N)=O)c1ccc(Sc2ccccc2)cc1`: the Activity with Rattus norvegicus [7] was 4; in the data set with Rattus norvegicus [10] it was 3; in the data set with Rattus norvegicus [11], 4; with Rattus norvegicus [12], 3; in the data set on Rattus norvegicus [17], “No activity”. Also, the Dose worked out at 100 mg/kg in the data set on Mus musculus [8]; 30 mg/kg with Mus musculus [9]; 100 mg/kg in the data set on Mus musculus [2]; 30 mg/kg in the data set on Mus musculus [18]; 100 mg/kg in the data set on Mus musculus [15]; 100 mg/kg in the data set with Mus musculus [19]. For the same compound, the 50% effect level in the data set on Rattus norvegicus [13] (ED50) was put at a dose of 18.6 mg/kg.
In the case of `NC(=O)N/N=C\c1ccc(OS(=O)(=O)c2ccccc2)cc1`, the Dose stood at 300 mg/kg in the data set on Mus musculus [8]; 30 mg/kg with Mus musculus [9]; 300 mg/kg in the data set on Mus musculus [2]; 30 mg/kg with Mus musculus [18]; 30 mg/kg with Mus musculus [15]. The ED50 was 25.3 mg/kg in the data set on Mus musculus [20] and above 100 mg/kg with Mus musculus [24]. The selectivity ratio in data set [21] stood at 4.47. In [22], this compound registered a TD50 at 1 h of 113 mg/kg. The Activity with Rattus norvegicus [23] amounted to 3; in the data set on Rattus norvegicus [25], 2; in the data set with Rattus norvegicus [26], 1; in the data set on Rattus norvegicus [27], 2; in the data set on Rattus norvegicus [28], 4.
Turning to `Cc1cccc(C)c1Oc1ccc(/C=N/NC(N)=O)cc1`, the Activity in the data set with Rattus norvegicus [7] was 4; with Rattus norvegicus [29], 1; with Rattus norvegicus [10], 4; with Rattus norvegicus [11], 4; in the data set on Rattus norvegicus [12] it was 4. Also, the Dose with Mus musculus [8] was 300 mg/kg; in the data set on Mus musculus [9], 30 mg/kg; with Mus musculus [2] it was 300 mg/kg; with Mus musculus [18], 100 mg/kg; with Mus musculus [15], 30 mg/kg; in the data set with Mus musculus [19] it was 100 mg/kg.
With `Cc1cc(C)cc(Oc2ccc(/C=N/NC(N)=O)cc2)c1`, the Activity result is “No activity” in the data set with Rattus norvegicus [1]; 4 in the data set with Rattus norvegicus [25]; 3 in the data set on Rattus norvegicus [27]; 2 in the data set on Rattus norvegicus [28]; “No activity” in the data set on Rattus norvegicus [6]. The Dose in the data set on Mus musculus [9] was 30 mg/kg; in the data set with Mus musculus [18], 300 mg/kg; in the data set on Mus musculus [15] it was 300 mg/kg.
